Assay results as given in ChEMBL document CHEMBL1687755, “PER-6, an extended-spectrum beta-lactamase from Aeromonas allosaccharophila” (Antimicrob Agents Chemother, 2010).
Values after ≈ are worked out from the molar mass of the structure shown.

What was measured:
Escherichia coli [1] = experiment: Antimicrobial activity against Escherichia coli DH10B harboring recombinant Aeromonas allosaccharophila AL-1 beta-lactamase PER6 by agar dilution method; format: functional; details: K-12 DH10B
[2] = tested on: Aeromonas allosaccharophila; experiment: Antimicrobial activity against Aeromonas allosaccharophila AL-1 expressing beta-lactamase PER6 by agar dilution method; format: functional
Outline: (§1)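 The test organism was environmental isolate AL-1, recovered from Seine River water on MacConkey agar containing ceftazidime (2 μg/ml). It was identified by API 32GN and 16S rRNA gene sequencing. MICs were determined by agar dilution on Mueller-Hinton agar and interpreted by CLSI guidelines.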

Escherichia coli [3] = experiment: Antimicrobial activity against Escherichia coli DH10B by agar dilution method; format: functional; details: K-12 DH10B
Outline: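 MICs measured by agar dilution on Mueller-Hinton agar plates, the method used for imipenem and imipenem combined with clavulanate; other MICs were obtained by Etest. Results were interpreted according to CLSI guidelines. Test strains were E. coli DH10B recombinants carrying cloned PER-1, PER-2 or PER-6 β-lactamase genes.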

Escherichia coli [4] = experiment: Antimicrobial activity against Escherichia coli DH10B harboring recombinant Aeromonas allosaccharophila AL-1 beta-lactamase PER1 by agar dilution method; format: functional; details: K-12 DH10B
Escherichia coli [5] = experiment: Antimicrobial activity against Escherichia coli DH10B harboring recombinant Aeromonas allosaccharophila AL-1 beta-lactamase PER2 by agar dilution method; format: functional; details: K-12 DH10B
[6] = tested on: Aeromonas allosaccharophila; experiment: Ratio of Kcat to Km for Aeromonas allosaccharophila AL-1 beta-lactamase PER2
[7] = tested on: Aeromonas allosaccharophila; experiment: Antimicrobial activity against Aeromonas allosaccharophila AL-1 expressing beta-lactamase PER6 by agar dilution method in presence of 4 ug/ml of clavulanic acid; format: functional; outline: as §1

CO/N=C(\C(=O)N[C@@H]1C(=O)N2C(C(=O)[O-])=C(C[n+]3cccc4c3CCC4)CS[C@H]12)c1csc(N)n1 [CEFPIROME]
MIC (Escherichia coli [1]): 8 µg/mL
MIC [2]: 0.5 µg/mL (≈ 0.972 µM)
MIC (Escherichia coli [3]): 0.06 µg/mL (≈ 0.117 µM)
MIC (Escherichia coli [4]): 16 µg/mL
MIC (Escherichia coli [5]): 16 µg/mL

CC(C)(O/N=C(\C(=O)N[C@@H]1C(=O)N2C(C(=O)[O-])=C(C[n+]3ccccc3)CS[C@H]12)c1csc(N)n1)C(=O)O [CEFTAZIDIME]
MIC (Escherichia coli [1]): > 256 µg/mL
MIC [2]: 128 µg/mL (≈ 234 µM)
MIC (Escherichia coli [3]): 0.5 µg/mL (≈ 0.915 µM)
MIC (Escherichia coli [4]): > 256 µg/mL
kcat/Km [6]: 430000 M⁻¹ s⁻¹
MIC (Escherichia coli [5]): > 256 µg/mL

CC(=O)OCC1=C(C(=O)O)N2C(=O)[C@@H](NC(=O)Cc3cccs3)[C@H]2SC1 [CEPHALOTHIN]
MIC (Escherichia coli [1]): > 256 µg/mL
MIC [2]: 16 µg/mL (≈ 40.4 µM)
MIC (Escherichia coli [3]): 2 µg/mL (≈ 5.04 µM)
MIC (Escherichia coli [4]): > 256 µg/mL
kcat/Km [6]: 670000 M⁻¹ s⁻¹
MIC (Escherichia coli [5]): > 256 µg/mL

C[C@@H](O)[C@H]1C(=O)N2C(C(=O)O)=C(SCCNC=N)C[C@H]12 [IMIPENEM ANHYDROUS]
MIC [2]: 1 µg/mL (≈ 3.34 µM)
kcat/Km [6]: < 10000 M⁻¹ s⁻¹
MIC [7]: 0.5 µg/mL
